According to ChEMBL document CHEMBL4219023, “Synthesis and biological activity of novel tert-amylphenoxyalkyl (homo)piperidine derivatives as histamine H3R ligands” (Bioorg Med Chem, 2017):
Active and inactive are the calls of the source. The calls are words filed in the database; no cut-off is given here.

Columns and labels:
[1] = tested on: Mus musculus; assay: Anticonvulsant activity in CF-1 albino mouse assessed as protection against maximal electroshock-induced seizures at 30 mg/kg, ip after 4 hrs; format: functional, organism-based
Procedure, shortened: (§1)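 Male CF-1 albino mice received compound i.p. as a suspension in 0.5% methylcellulose (30, 100 or 300 mg/kg). Maximal electroshock seizure test read 0.5 h and 4 h after dosing. Result given as animals protected/animals tested.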

[2] = tested on: Mus musculus; assay: Anticonvulsant activity in CF-1 albino mouse assessed as protection against subcutaneous pentetrazole-induced seizures at 100 mg/kg, ip after 0.5 hrs; format: functional, organism-based
[3] = tested on: Mus musculus; assay: Neurotoxicity in CF-1 albino mouse assessed as unable to grasp at 100 mg/kg, ip after 0.5 hrs by rotarod test; format: toxicity, organism-based; details: in vivo
Procedure, shortened: (§2)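 Anticonvulsant Screening Program (NINDS) Phase 1 neurotoxicity screen in male albino CF-1 mice. Compounds were given i.p. as suspensions in 0.5% methylcellulose at 30, 100 and/or 300 mg/kg, and animals were observed 0.5 h and 4 h after dosing. The rotarod test was scored as number of animals showing toxicity over number tested, with the kind of toxicity recorded: inability to grasp rotorod, death, diarrhea, continuous seizure activity, loss of righting reflex, myoclonic jerks or tremors.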

[4] = tested on: Mus musculus; assay: Neurotoxicity in CF-1 albino mouse assessed as death at 100 mg/kg, ip after 4 hrs by rotarod test; format: toxicity, organism-based; details: in vivo; procedure, shortened: as §2
[5] = tested on: Mus musculus; assay: Neurotoxicity in CF-1 albino mouse assessed as death at 300 mg/kg, ip after 0.5 hrs by rotarod test; details: in vivo
[6] = target: T1, Histamine H3 receptor (Homo sapiens, UniProt Q9Y5N1); assay: Displacement of [125I]Iodoproxyfan from recombinant human histamine H3 receptor expressed in CHOK1 cell membranes after 90 mins
T1 sequence (Q9Y5N1 whole entry): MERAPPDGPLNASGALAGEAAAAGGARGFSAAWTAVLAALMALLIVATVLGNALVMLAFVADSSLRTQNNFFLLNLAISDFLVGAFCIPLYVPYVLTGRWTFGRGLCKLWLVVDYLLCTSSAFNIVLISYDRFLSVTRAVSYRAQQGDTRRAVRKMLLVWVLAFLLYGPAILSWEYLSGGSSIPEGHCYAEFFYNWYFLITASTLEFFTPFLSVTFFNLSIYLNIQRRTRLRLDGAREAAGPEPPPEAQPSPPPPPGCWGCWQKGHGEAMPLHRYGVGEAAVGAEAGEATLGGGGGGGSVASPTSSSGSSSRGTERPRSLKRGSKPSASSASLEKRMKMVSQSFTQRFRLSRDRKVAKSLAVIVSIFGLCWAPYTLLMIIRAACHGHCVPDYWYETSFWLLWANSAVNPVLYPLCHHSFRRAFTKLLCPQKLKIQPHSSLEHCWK
Procedure, shortened: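 Membranes of CHO-K1 cells expressing hH3R were incubated 90 min at 25 °C, shaken at 250 rpm, with [125I]iodoproxyfan (16–50 pM) and test compound. Nonspecific binding was defined with 1 μM imetit. Separation by filtration on PEI-treated GF/B filters. Ki obtained from IC50 by Cheng-Prusoff.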

[7] = tested on: Mus musculus; assay: Anticonvulsant activity in CF-1 albino mouse assessed as protection against subcutaneous pentetrazole-induced seizures at 30 mg/kg, ip after 0.5 hrs; format: functional, organism-based
[8] = tested on: Mus musculus; assay: Anticonvulsant activity in CF-1 albino mouse assessed as protection against maximal electroshock-induced seizures at 300 mg/kg, ip after 0.5 hrs; format: functional, organism-based; procedure, shortened: as §1
[9] = tested on: Mus musculus; assay: Anticonvulsant activity in CF-1 albino mouse assessed as protection against maximal electroshock-induced seizures at 100 mg/kg, ip after 4 hrs; format: functional, organism-based; procedure, shortened: as §1
[10] = tested on: Mus musculus; assay: Anticonvulsant activity in CF-1 albino mouse assessed as protection against subcutaneous pentetrazole-induced seizures at 300 mg/kg, ip after 0.5 hrs; format: functional, organism-based
[11] = tested on: Mus musculus; assay: Neurotoxicity in CF-1 albino mouse at 100 mg/kg, ip after 0.5 hrs by rotarod test; format: toxicity, organism-based; details: in vivo; procedure, shortened: as §2
[12] = tested on: Mus musculus; assay: Anticonvulsant activity in CF-1 albino mouse assessed as protection against maximal electroshock-induced seizures at 30 mg/kg, ip after 0.5 hrs; format: functional, organism-based; procedure, shortened: as §1
[13] = tested on: Mus musculus; assay: Neurotoxicity in CF-1 albino mouse assessed as death at 300 mg/kg, ip after 4 hrs by rotarod test; format: toxicity, organism-based; details: in vivo; procedure, shortened: as §2
[14] = tested on: Mus musculus; assay: Anticonvulsant activity in CF-1 albino mouse assessed as protection against subcutaneous pentetrazole-induced seizures at 300 mg/kg, ip after 4 hrs; format: functional, organism-based
[15] = tested on: Mus musculus; assay: Anticonvulsant activity in CF-1 albino mouse assessed as protection against subcutaneous pentetrazole-induced seizures at 100 mg/kg, ip after 4 hrs; format: functional, organism-based
[16] = tested on: Mus musculus; assay: Anticonvulsant activity in CF-1 albino mouse assessed as protection against subcutaneous pentetrazole-induced seizures at 30 mg/kg, ip after 4 hrs; format: functional, organism-based
[17] = Lipophilicity of compound by RP-TLC analysis; format: physicochemical; details: methanol:acetic acid:water
Procedure, shortened: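 Reversed-phase TLC on RP-18 plates with methanol:acetic acid:water mobile phase (acid constant at 10%, methanol 85–55% in 5% steps). Spots visualised with iodine. RM values were derived from Rf and extrapolated to zero methanol to give RM0.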

[18] = tested on: Mus musculus; assay: Neurotoxicity in CF-1 albino mouse at 30 mg/kg, ip after 4 hrs by rotarod test; format: toxicity, organism-based; details: in vivo
Procedure, shortened: (§3)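 Male CF-1 mice were dosed i.p. with compound suspended in 0.5% methylcellulose (30, 100 or 300 mg/kg). Neurotoxicity was scored by rotarod 0.5 h and 4 h after dosing, as animals showing toxicity/animals tested. Type of toxicity was noted, e.g. inability to grasp the rod, tremors, death.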

[19] = tested on: Mus musculus; assay: Neurotoxicity in CF-1 albino mouse assessed as diarrhea at 300 mg/kg, ip after 0.5 hrs by rotarod test; format: toxicity, organism-based; details: in vivo; procedure, shortened: as §2
[20] = tested on: Mus musculus; assay: Neurotoxicity in CF-1 albino mouse assessed as diarrhea at 100 mg/kg, ip after 0.5 hrs by rotarod test; format: toxicity, organism-based; details: in vivo; procedure, shortened: as §2
[21] = target: T1, Histamine H3 receptor; assay: Displacement of [3H]Nalpha-Methylhistamine from recombinant human histamine H3 receptor expressed in HEK293 cell membranes after 90 mins by liquid scintillation counting analysis
[22] = tested on: Mus musculus; assay: Neurotoxicity in CF-1 albino mouse assessed as death at 300 mg/kg, ip after 0.5 hrs by rotarod test; format: toxicity, organism-based; details: in vivo; procedure, shortened: as §2
[23] = tested on: Mus musculus; assay: Anticonvulsant activity in CF-1 albino mouse assessed as protection against maximal electroshock-induced seizures at 100 mg/kg, ip after 0.5 hrs; format: functional, organism-based; procedure, shortened: as §1
[24] = tested on: Mus musculus; assay: Neurotoxicity in CF-1 albino mouse at 300 mg/kg, ip after 4 hrs by rotarod test; format: toxicity, organism-based; details: in vivo; procedure, shortened: as §2
[25] = tested on: Mus musculus; assay: Neurotoxicity in CF-1 albino mouse at 100 mg/kg, ip after 4 hrs by rotarod test; format: toxicity, organism-based; details: in vivo; procedure, shortened: as §3
[26] = tested on: Mus musculus; assay: Neurotoxicity in CF-1 albino mouse assessed as continuous seizure activity at 300 mg/kg, ip after 0.5 hrs by rotarod test; format: toxicity, organism-based; details: in vivo; procedure, shortened: as §2
[27] = tested on: Mus musculus; assay: […] in po dosed mouse brain assessed as activation in HA release measured after 90 mins; format: functional; details: 1.5 h
[28] = tested on: Mus musculus; assay: Neurotoxicity in CF-1 albino mouse assessed as continuous seizure activity at 100 mg/kg, ip after 0.5 hrs by rotarod test; format: toxicity, organism-based; details: in vivo; procedure, shortened: as §2
[29] = tested on: Mus musculus; assay: Neurotoxicity in CF-1 albino mouse assessed as tremor at 30 mg/kg, ip after 0.5 hrs by rotarod test; format: toxicity, organism-based; details: in vivo, 100 mg/kg, in the assay text read “100 mg/kg” for “30 mg/kg”; procedure, shortened: as §3
[30] = tested on: HEK293; assay: Cytotoxicity against HEK293 cells assessed as reduction in cell viability after 48 hrs by EZ4U Non-radioactive cell proliferation assay; format: cell-based; details: Homo sapiens, HEK293, 48 h
Procedure, shortened: (§4)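 IMR-32 cells (2×10^4/well) or HEK-293 cells (1.5×10^4/well) in DMEM with 10% FBS were preincubated 24 h at 37 °C, 5% CO2. Compounds from 25 mM DMSO stocks were added at final 0.01–250 μM, with DMSO ≤1%. After 48 h, EZ4U label was added for 5 h and absorbance read at 492 nm.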

[31] = Safety index, ratio of compound IC50 to doxorubicin IC50 for human IMR32 cells after 48 hrs by EZ4U Non-radioactive cell proliferation assay; format: ADME, cell-based; details: IMR-32 cells, read-out: Ratio IC50
[32] = tested on: IMR-32; assay: Cytotoxicity against human IMR32 cells assessed as reduction in cell viability after 48 hrs by EZ4U Non-radioactive cell proliferation assay; format: cell-based; details: IMR-32, 48 h; procedure, shortened: as §4
[33] = Drug metabolism in pooled human liver microsomes assessed as 2-(4-(5-(azepan-1-yl)pentyloxy)phenyl)propan-1-ol metabolite formation at 50 uM after 2 hrs in presence of NADPH by LC/MS analysis; format: ADME, microsome
Procedure, shortened: (§5)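 Pooled human liver microsomes (1 mg/ml) in 0.1 M Tris-HCl pH 7.4 with compound at 50 μM. After 5 min preincubation at 37 °C, reaction was started with NADPH regeneration system and run 2 h at 37 °C. Stopped with cold methanol and centrifuged. Supernatant analysed by UPLC-ESI tandem quadrupole MS.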

[34] = target: CYP3A4 (Homo sapiens, UniProt P08684); assay: Activation of recombinant human CYP3A4 using Luciferin-BE as substrate at 25 uM in presence of NADPH by P450-Glo luminescence assay relative to control; format: ADME; details: recombinant human CYP3A4, probe Luciferin-PPXE, in the assay text read “Luciferin-PPXE” for “Luciferin-BE”, read-out: Activity
Sequence of CYP3A4 (P08684 whole entry): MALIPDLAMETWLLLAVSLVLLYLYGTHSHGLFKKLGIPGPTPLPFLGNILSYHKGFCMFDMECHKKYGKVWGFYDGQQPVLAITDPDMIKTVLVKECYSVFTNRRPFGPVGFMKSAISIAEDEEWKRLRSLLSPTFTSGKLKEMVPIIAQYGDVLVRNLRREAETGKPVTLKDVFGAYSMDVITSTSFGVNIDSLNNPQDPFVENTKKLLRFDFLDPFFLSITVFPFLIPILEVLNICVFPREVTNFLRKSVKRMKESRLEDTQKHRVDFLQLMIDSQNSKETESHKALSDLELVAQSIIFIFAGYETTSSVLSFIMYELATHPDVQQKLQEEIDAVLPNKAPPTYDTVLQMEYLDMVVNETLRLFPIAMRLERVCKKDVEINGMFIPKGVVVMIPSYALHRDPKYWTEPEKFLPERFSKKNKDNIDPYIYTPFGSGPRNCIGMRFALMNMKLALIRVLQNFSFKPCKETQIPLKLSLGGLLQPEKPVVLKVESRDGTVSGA
Procedure, shortened: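 Recombinant human CYP3A4 P450-Glo luminescence assay: enzyme converts luciferin substrate to D-luciferin, then firefly luciferase is added and light output read as a measure of CYP3A4 activity. Final ligand concentrations 0.025–25 μM.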

[35] = tested on: Mus musculus; assay: Neurotoxicity in CF-1 albino mouse at 30 mg/kg, ip after 0.5 hrs by rotarod test; format: toxicity, organism-based; details: in vivo; procedure, shortened: as §3
[36] = Safety index, ratio of compound IC50 to doxorubicin IC50 for HEK293 cells after 48 hrs by EZ4U non-radioactive cell proliferation assay; format: ADME, cell-based; details: human, read-out: Ratio IC50
[37] = Drug level in pooled human liver microsomes treated with 50 uM 1-(5-(4-(tert-Pentyl)phenoxy)pentyl)azepane hydrogen oxalate after 2 hrs in presence of NADPH by LC/MS analysis; format: ADME, microsome; procedure, shortened: as §5
[38] = tested on: Mus musculus; assay: Neurotoxicity in CF-1 albino mouse assessed as unable to grasp at 30 mg/kg, ip after 0.5 hrs by rotarod test; format: toxicity, organism-based; details: in vivo, 100 mg/kg, in the assay text read “100 mg/kg” for “30 mg/kg”; procedure, shortened: as §3

SMILES	Activity [1]	Activity [2]	Activity [5]	Ki [6]	Activity [7]	Activity [8]	Activity [9]	Activity [12]	Activity [15]	Activity [16]	Rm [17]	Activity [18]	Activity [23]	further results
CCC(C)(C)c1ccc(OCCCCCCCCN2CCC(C)CC2)cc1.O=C(O)C(=O)O	inactive	inactive	Toxic	0.308 µM	inactive	Active	Active	Active	inactive	inactive	–	–	–	Activity [3]: Toxic; Activity [4]: Toxic; Activity [10]: inactive; Activity [11]: Toxic; Activity [13]: Toxic; Activity [14]: inactive
CCC(C)(C)c1ccc(OCCCCN2CCCCCC2)cc1.O=C(O)C(=O)O	inactive	–	Toxic	–	–	–	Active	inactive	–	–	2.292	Non-Toxic	Active	Activity [19]: Toxic; Activity [20]: Toxic; Ki [21]: 0.068 µM; Activity [22]: Toxic
CCC(C)(C)c1ccc(OCCCCCCCN2CCCCC2)cc1.O=C(O)C(=O)O	inactive	inactive	Toxic	0.055 µM	inactive	Active	inactive	inactive	inactive	inactive	2.624	Non-Toxic	Active	Activity [3]: Toxic; Activity [24]: Non-Toxic; Activity [25]: Non-Toxic
CCC(C)(C)c1ccc(OCCCCN2CCC(C)CC2)cc1.O=C(O)C(=O)O	inactive	Active	Toxic	–	inactive	–	inactive	Active	–	inactive	–	Non-Toxic	Active	Activity [19]: Toxic; Ki [21]: 0.238 µM; Activity [22]: Toxic; Activity [10]: Active; Activity [26]: Toxic
Clc1ccc(CCCOCCCN2CCCCC2)cc1 [PITOLISANT]	–	–	–	–	–	–	–	–	–	–	–	–	–	ED50 [27]: 1.5 mg/kg
CCC(C)(C)c1ccc(OCCCCCCN2CCCC(C)C2)cc1.O=C(O)C(=O)O (centres undefined)	inactive	inactive	Toxic	0.0338 µM	inactive	Active	Active	Active	inactive	inactive	2.521	Non-Toxic	Active	Activity [28]: Toxic; Activity [29]: Toxic
CCC(C)(C)c1ccc(OCCCCCN2CCCCCC2)cc1.O=C(O)C(=O)O	inactive	inactive	–	0.0214 µM	inactive	–	–	Active	inactive	inactive	2.389	Non-Toxic	Active	IC50 [30]: 39.5 µM; selectivity ratio at 48 h [31]: > 1000; IC50 [32]: 12.3 µM; Drug metabolism [33]: Metabolite_Detected; activity at 25 µM [34]: 76%; Activity [35]: Non-Toxic; selectivity ratio at 48 h [36]: 50 to 90
CC(CO)c1ccc(OCCCCCN2CCCCCC2)cc1 (centres undefined)	–	–	–	–	–	–	–	–	–	–	–	–	–	Drug uptake [37]: Active
CCC(C)(C)c1ccc(OCCCCCCN2CCCCCC2)cc1.O=C(O)C(=O)O	inactive	inactive	Toxic	0.0412 µM	inactive	–	inactive	inactive	inactive	inactive	2.567	Non-Toxic	Active	Activity [38]: Toxic
